Screening data as filed in PubChem BioAssay.
Compounds with a hit are over-represented: about 2.9% of the library has one in this group of screens.
Runt-SMMHC FRET: inhibitors of human RUNX1 Runt domain binding to CBFb-SMMHC; Q01196+Q13951; Cerulean-Runt/Venus-CBFb-SMMHC FRET ratio 530/480, 1 h; inhibition, % at 20 µM; actives 0.74% (n = 220,000); AID 1434;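 active = mean inhibition across duplicate retests at 20 µM reaching about 50%, limit read from the data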;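 note: 0% = DMSO wells and 100% = wells with excess untagged CBFb-SMMHC; inhibitors lower the FRET ratio by blocking Runt binding to CBFb-SMMHC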
Target sequence (Q01196 whole entry, looked up, the tested form may be a part): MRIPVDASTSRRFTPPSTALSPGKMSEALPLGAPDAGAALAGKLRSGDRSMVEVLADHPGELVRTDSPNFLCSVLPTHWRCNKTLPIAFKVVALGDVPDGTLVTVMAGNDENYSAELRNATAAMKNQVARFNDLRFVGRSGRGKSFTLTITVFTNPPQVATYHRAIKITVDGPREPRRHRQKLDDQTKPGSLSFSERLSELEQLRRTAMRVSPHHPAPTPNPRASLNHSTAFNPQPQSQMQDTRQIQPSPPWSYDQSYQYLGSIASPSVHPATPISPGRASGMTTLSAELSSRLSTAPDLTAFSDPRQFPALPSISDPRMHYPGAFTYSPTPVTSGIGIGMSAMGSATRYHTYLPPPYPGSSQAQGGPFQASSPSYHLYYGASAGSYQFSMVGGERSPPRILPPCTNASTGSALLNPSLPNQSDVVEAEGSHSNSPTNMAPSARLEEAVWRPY
Target sequence (Q13951 whole entry, looked up, the tested form may be a part): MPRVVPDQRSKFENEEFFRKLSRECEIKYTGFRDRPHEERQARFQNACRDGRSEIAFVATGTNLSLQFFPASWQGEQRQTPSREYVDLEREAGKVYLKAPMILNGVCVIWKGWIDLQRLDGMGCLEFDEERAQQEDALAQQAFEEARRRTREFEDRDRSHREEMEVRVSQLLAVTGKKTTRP
Hck Nef HTS: inhibitors of human Hck kinase activated by Nef. P08631. AID 463187. actives 0.68% (n = 220,000). inhibition, % at 20 µM. Recombinant Hck-YEEI plus Nef, Z-Lyte FRET kinase assay;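 active = Hck-Nef kinase inhibition above about 50%, limit read from the data; inactive = inhibition below that limit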;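 note: 0% = DMSO with Hck plus Nef and 100% = Hck alone without Nef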
RBBP9 inh: human RBBP9 hydrolase inhibition. O75884. recombinant RBBP9, FP-Rh probe fluorescence polarization. actives 0.2% (n = 220,000). inhibition, % at 7.94 µM;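 active = inhibition above the campaign mean of all tested compounds plus 3 SD, cut at about 14% in these data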;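 note: plate controls were DMSO wells with RBBP9 for no effect and wells lacking RBBP9 protein for full effect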
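Material: RBBP9 protein. Amount: RBBP9 at 2.5 µM in dispensed solution, before mixing. Schedule: 30 min then 45 min, 25 °C. Medium: Tris buffer pH 8.0, NaCl, Pluronic. Measured by: fluorescence polarization. Measure: percent inhibition from mP, scaled between DMSO and no-protein wells. Replication: one well per compound.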
RanGTP-Imp inh: inhibitors of RanGTP-importin-beta interaction, primary screen, biochemical, FRET, CFP-Ran, YFP-importin-beta, homogeneous; actives 1.1% (n = 300,000); cell-free CFP-Ran/YFP-importin-beta FRET ratio; inhibition, % (no concentration beside the values);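 active = more than half of the replicate wells show a fall in the fluorescence ratio signal beyond about 16%, limit read from the data, passing the limit was not always enough; inconclusive = exactly half of the replicate wells pass the set limit; inactive = fewer than half of replicates pass the limit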;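 note: 0% = DMSO wells and 100% = Ran loaded with GDP instead of GTP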
Runt-CBFb FRET: blocks binding of human RUNX1 Runt domain to CBFb; Cerulean-Runt/Venus-CBFb FRET ratio 530/480, 1 h; inhibition, % at 20 µM; actives 0.46% (n = 220,000);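 active = inhibition over about 50% at 20 µM in the single-dose screen, limit read from the data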;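 note: 0% = DMSO wells and 100% = excess unlabeled CBFb competitor control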
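Assay system: Cerulean-Runt domain fusion protein, energy donor; Signal: fluorescence energy transfer, 422 nm excitation, 530/480 nm emission; Timing: 1 h compound exposure, room temperature; Control set: unlabeled CBFb; Medium: Tris buffer pH 7.5 with salts and BSA; Compound: single test concentration of 20 µM, 1% DMSO final; Probe or stimulus: Venus-CBFb 100 nM.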
PfM18AAP inh: blocks P. falciparum M18 aspartyl aminopeptidase | recombinant PfM18AAP, H-Glu-NHMec fluorogenic cleavage | inhibition, % at 7.35 µM | actives 1.2% (n = 290,000) | AID 1822;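 active = inhibition above the campaign mean inhibition over all tested compounds plus 3 SD, cut at about 28% in these data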;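 note: 0% = plate median of test compound wells and 100% = 2 mM ZnCl2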
RBBP9 confirm: human RBBP9 inhibition, confirmation | shares compounds with RBBP9 inh | AID 1537 | recombinant RBBP9, FP-Rh probe fluorescence polarization | actives 36% (n = 410) | inhibition, % at 7.94 µM;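 active = inhibition above the hit cutoff derived for the primary screen, cut at about 15% in these data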;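 note: 0% = RBBP9 with DMSO and 100% = wells lacking RBBP9 protein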
Starred values were filed as active, the others as inactive; ? = inconclusive; · = not tested or not shown.

SMILES	Runt-SMMHC FRET	Hck Nef HTS	RBBP9 inh	RanGTP-Imp inh	Runt-CBFb FRET	PfM18AAP inh	RBBP9 confirm
COc1ccc(C2=NOC(C(=O)Nc3ccc4c(c3)OCCO4)C2)cc1OC (stereo unspecified)	·	·	·	-4	·	1	·
O=S(=O)(c1cccs1)N1CN(Cc2ccco2)c2nc3ccccc3nc21	2	-12	34*	3	-1	-6	0
O=C(CCc1ccccc1)NNC(=O)COc1ccc([N+](=O)[O-])cc1	·	·	·	-1	·	7	·
COc1cc(NC(=O)Nc2ccc(Cl)c(Cl)c2)c(C(=O)O)cc1OC	-7	27	8	4	2	-3	·
CN(C(=O)/C=C/c1ccco1)c1ccccc1C(=O)O	-3	-106	17*	1	6	5	5
COC(=O)c1sc2nc(-c3ccco3)ccc2c1N	-4	0	22*	5	8	25	32*
CCCNC(=O)c1c(N)n(-c2ccc3c(c2)OCO3)c2nc3ccccc3nc12	6	21	-6	3	5	5	·
Cc1nc2ncccn2c1-c1csc(Nc2ccc(N(C)C)cc2)n1	-16	35	24*	-4	2	17	21*
CCOC(=O)C1CCN(c2nc(N)c3c(N)nc(SCC(=O)O)cc3c2C#N)CC1	-44	2	17*	-8	1	17	39*
O=C(c1cc2ccccc2oc1=O)N(Cc1ccccc1)CC1CCCO1 (stereo unspecified)	4	-4	-5	-1	0	0	·
COc1ccc(N2CCN(C(=O)COC(=O)CCOc3ccccc3C)CC2)cc1	·	·	·	8	·	·	·
COC(=O)C1C(=O)OC(C)(C)C1C(C)C(=O)c1ccccc1 (stereo unspecified)	2	1	14*	-4	1	-6	7
CCOC(=O)c1cn(-c2ccccc2CO)c2c(F)c(F)c(F)cc2c1=O	-6	-1	-10	1	-2	-6	·
CCCCn1c2nc3ccccc3nc2c2c(=O)n(-c3ccccc3)cnc21	8	2	-18	2	-6	-5	·
Clc1ccc(-c2c(C3=NCCCN3)nnn2-c2ccc(Cl)cc2)cc1	-4	6	-1	3	0	-1	·
Cc1ccccc1NC(=O)c1ccccn1	1	19	-2	-2	1	0	·
COc1ccc(-c2cc(-c3c(O)c(OC)c4occc4c3OC)[nH]n2)cc1OC	-4	0	15*	2	3	-8	53*
OC(CNC1Cc2ccccc2C1)COc1ccc(F)cc1 (stereo unspecified)	-5	7	15*	-1	1	0	7
O=C(COc1ccc2ccccc2c1)Nc1ccc(Cc2ccncc2)cc1	-11	0	28*	4	-10	2	3
O=C(O)C1CSC(c2ccco2)N1 (stereo unspecified)	-5	10	-2	3	2	21	·
Cc1ccccc1NC(=S)NN1CCN(C)CC1	3	1	-9	0	-3	4	·
O=C(Oc1ccc(-c2cnc3ccccc3n2)cc1)c1ccc(Br)o1	-7	1	17*	0	-3	9	-4
Cc1ccc(NC2CCCN(C(=O)c3cccc(-c4ncc[nH]4)c3)C2)cc1C (stereo unspecified)	·	·	·	-1	·	1	·
O=C(CSc1nnc2ccccn12)N1CCOCC1	0	4	14*	-2	0	2	8
CCn1c(C)c(C(C)=O)c(N2CCCCC2)nc1=S	1	-3	-1	2	1	8	·
SMILES	Runt-SMMHC FRET	Hck Nef HTS	RBBP9 inh	RanGTP-Imp inh	Runt-CBFb FRET	PfM18AAP inh	RBBP9 confirm
O=[N+]([O-])c1ccc(C(=S)N2CCN(c3ccc(F)cc3)CC2)cc1	22	4	15*	1	47	14	6
CCn1c(CSc2nnc(-c3ccncc3)n2C)nc2cc(C(=O)O)ccc21	5	18	17*	-4	4	-3	21*
Cc1cccc(NS(=O)(=O)c2cc(NC(=O)CC(=O)c3ccc([N+](=O)[O-])cc3)ccc2C)c1	-5	20	30*	2	0	-2	16*
COCCNC(=O)C(c1ccc(F)cc1)N(C(=O)CCC(=O)Nc1ccccn1)c1cccc(C)c1 (stereo unspecified)	·	·	·	1	·	-12	·
CCc1cc(/C(Cc2ccccn2)=N\O)c(O)cc1O	1	0	5	9	0	15	·
CCOc1ccc(S(=O)(=O)N2CCC(C(=O)NCc3ccncc3)CC2)cc1	·	·	·	0	·	-12	·
CC(C)OCCCNC(=O)C1CC(=O)N(CCc2ccccc2)C1 (stereo unspecified)	·	·	·	5	·	-2	·
NC(=O)CC(NC(=O)Cc1cccc2ccccc12)c1ccc(NCCCN2CCCC2=O)c([N+](=O)[O-])c1 (stereo unspecified)	·	·	·	-3	·	2	·
CNS(=O)(=O)c1ccc2ccccc2c1	-7	-9	19*	-4	3	4	0
Cc1ccc(C)c(N2CC(C(=O)OCC(=O)Nc3cc(C)on3)CC2=O)c1 (stereo unspecified)	·	·	·	-1	·	2	·
Cc1[nH]c2ccccc2c1/C=N/NC(=O)c1cc(-c2ccccc2)n[nH]1	-5	20	19*	0	-2	12	25*
COc1cccc(NC(=O)Cn2c(=O)n(-c3ccccc3)c(=O)c3oc4ccccc4c32)c1	-4	5	16*	2	-2	0	-3
CCC(=O)Oc1ccc2c(C)cc(=O)oc2c1C(=O)CC	-1	154*	18*	1	6	13	11
Cc1ccc(S(=O)(=O)Nc2nc(C)cc(NCCN)n2)cc1	-3	0	-6	5	-3	4	·
COc1ccc(/C(C)=N\NS(=O)(=O)c2ccccc2)cc1OC	-3	1	1	4	0	1	·
COc1cccc(NC(=O)c2ccc(OC(F)(F)F)cc2)c1	·	·	·	5	·	·	·
COc1ccc(-n2c(SCC(=O)N3CCOCC3)nc3ccccc3c2=O)cc1	·	·	·	0	·	-4	·
COc1ccc(C(=O)N(CC(=O)NC(C)(C)C)c2ccc3c(c2)OCCO3)cc1OC	-1	1	15*	2	0	3	6
O=S1(=O)N[C@H](c2ccccc2)C[C@H](c2ccc(C(F)(F)F)cc2)O1	·	·	·	1	·	-6	·
CC(CCn1cccn1)NC(=O)c1cc(COc2ccc(F)cc2Cl)on1 (stereo unspecified)	2	-4	-1	7	0	1	·
Cc1cc(-c2onc(C)c2C(N)=O)no1	-2	7	14*	5	0	2	6
